The source of these data is ChEMBL document CHEMBL1150371, “Design and synthesis of benzenesulfonanilides active against methicillin-resistant Staphylococcus aureus and vancomycin-resistant Enterococcus” (Bioorg Med Chem, 2008).

Each structure is given as a SMILES string. In brackets after ≈: the same amount, converted by molar mass. Activity calls are given as the source filed them. The calls are words filed in the database; no cut-off is given here. Where only a bound is given, the exact number is not on record here.

Format in all cases: functional
In assay [1] the test system is Staphylococcus aureus. As to the kind of experiment: Antimicrobial activity against methicillin-resistant Staphylococcus aureus OM584 by microdilution method. The procedure, abridged:
(§1)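 Broth microdilution MIC per Japan Society of Chemotherapy standard method. Cultures grown in sensitivity test broth at 37 °C to OD620 0.1, inoculum ≈10^5 CFU/mL. Twofold dilutions from DMSO stock, 500 to 0.2 µg/mL; 20 h, 37 °C, humid. MIC = lowest concentration clearly inhibiting growth by visual inspection; vancomycin standard; media, DMSO and water controls; at least duplicate.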

The next assay concerns Enterococcus faecium. As to the kind of experiment: Antimicrobial activity against vancomycin-resistant Enterococcus faecium FN-1 by microdilution susceptibility test. In a few lines: as §1
Assay [2] relates to Staphylococcus aureus. Description: Antimicrobial activity against methicillin-resistant Staphylococcus aureus at […] by disk diffusion method. In a few lines:
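Overnight nutrient-broth culture (35 °C, 12–18 h) of MRSA OM584 spread on Mueller-Hinton agar; 8-mm paper discs given 10 µL of 20 mM compound in DMSO; plates incubated at 37 °C about 20 h; inhibition zones measured and scored: −, ± (0–1 mm), +1 (1–15 mm), +2 (15–20 mm), +3 (>20 mm).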

As to `O=S(=O)(Nc1ccc(F)c(F)c1)c1cc(C(F)(F)F)cc(C(F)(F)F)c1`, the results for the MIC against Staphylococcus aureus [1] and against Enterococcus faecium were 3.9 µg/mL (≈ 9.62 µM) and 7.8 µg/mL (≈ 19.2 µM), respectively.
With `CS(=O)(=O)Nc1ccc(S(=O)(=O)Nc2ccc(Cl)cc2)cc1`, the “inhibition zone (IZ)” value in the assay with Staphylococcus aureus [2] was found to be 0 mm.
As to `Nc1ccc(S(=O)(=O)Nc2cc(C(F)(F)F)cc(C(F)(F)F)c2)cc1`, the MIC was 125 µg/mL (≈ 325 µM) in the assay with Staphylococcus aureus [1] and 62.5 µg/mL (≈ 163 µM) in the assay with Enterococcus faecium. Further, the “inhibition zone (IZ)” value with Staphylococcus aureus [2] was 1 mm.
In the case of `Cc1ccccc1NS(=O)(=O)c1ccc(C(=O)O)cc1`, the result with Staphylococcus aureus [2] was inactive.
As to `CN(c1cc(C(F)(F)F)cc(C(F)(F)F)c1)S(=O)(=O)c1cc(Cl)cc(Cl)c1`, the MIC against Staphylococcus aureus [1] and in the assay on Enterococcus faecium was over 250 µg/mL throughout.
For the molecule `Cc1cc(C)cc(NS(=O)(=O)c2ccc([N+](=O)[O-])cc2)c1`, the result with Staphylococcus aureus [2] was inactive.
On to `O=[N+]([O-])c1ccc(S(=O)(=O)Nc2cc(C(F)(F)F)cc(C(F)(F)F)c2)cc1`, for which the minimal inhibitory concentration (MIC) was found to be 31.3 µg/mL (≈ 75.6 µM) against Staphylococcus aureus [1] and 3.9 µg/mL (≈ 9.41 µM) against Enterococcus faecium. In addition, the “inhibition zone (IZ)” value with Staphylococcus aureus [2] is given as over 20 mm.
As for `COc1ccc(NS(=O)(=O)c2ccc(C(=O)O)cc2)cc1`, in the assay on Staphylococcus aureus [2], the outcome was inactive.
As to `Cc1cc(C)cc(NS(=O)(=O)c2ccc(N)cc2)c1`, the result in the assay on Staphylococcus aureus [2] was inactive.
Regarding `O=S(=O)(Nc1ccc(C(F)(F)F)cn1)c1cc(Cl)cc(Cl)c1`, the MIC against Staphylococcus aureus [1] and in the assay on Enterococcus faecium was over 250 µg/mL each time.
Take `Nc1ccc(S(=O)(=O)Nc2ccccc2)cc1`: in the assay with Staphylococcus aureus [2], the result was inactive.
Take `Cc1ccc(NS(=O)(=O)c2ccc(N)cc2)cc1`: in the assay with Staphylococcus aureus [2], the outcome was inactive.
Turning to `Cc1ccc(NS(=O)(=O)c2ccc([N+](=O)[O-])cc2)cc1`, the result in the assay on Staphylococcus aureus [2] was inactive.
On to `Cc1ccc(NS(=O)(=O)c2cc(C(F)(F)F)cc(C(F)(F)F)c2)cc1`, for which the MIC with Staphylococcus aureus [1] and against Enterococcus faecium was over 250 µg/mL each time.
Take `O=S(=O)(Nc1c(F)cccc1F)c1cc(C(F)(F)F)cc(C(F)(F)F)c1`: the minimum inhibitory concentration (MIC) in the assay on Staphylococcus aureus [1] and against Enterococcus faecium was over 250 µg/mL in each case.
`COc1ccc(NS(=O)(=O)c2cc(Cl)cc(Cl)c2)cc1`: the minimal inhibitory concentration (MIC) in the assay on Staphylococcus aureus [1] and in the assay with Enterococcus faecium was 125 µg/mL (≈ 376 µM) throughout.
Turning to `O=S(=O)(Nc1ccc(Cl)cc1)c1cc(Cl)cc(Cl)c1`, the values for the MIC with Staphylococcus aureus [1] and in the assay with Enterococcus faecium were over 250 µg/mL and 125 µg/mL (≈ 371 µM), respectively.
As to `Nc1ccc(S(=O)(=O)Nc2cc(Cl)cc(Cl)c2)cc1`, the MIC against Staphylococcus aureus [1] is 250 µg/mL (≈ 788 µM); against Enterococcus faecium, 31.3 µg/mL (≈ 98.7 µM).
On to `Cc1ccccc1NS(=O)(=O)c1ccc(NS(C)(=O)=O)cc1`, for which the result in the assay with Staphylococcus aureus [2] was inactive.
As for `O=S(=O)(Nc1cc(Cl)cc(Cl)c1)c1ccc(Cl)cc1`, the figures for the MIC with Staphylococcus aureus [1] and against Enterococcus faecium were 31.3 µg/mL (≈ 93 µM) and 62.5 µg/mL (≈ 186 µM), respectively.
For `COc1ccc(NS(=O)(=O)c2ccc(NS(C)(=O)=O)cc2)cc1`, in the assay with Staphylococcus aureus [2], the result was inactive.
In the case of `Cl.Nc1ccc(S(=O)(=O)Nc2cc(C(F)(F)F)cc(C(F)(F)F)c2)cc1`, the “inhibition zone (IZ)” value in the assay with Staphylococcus aureus [2] turned out to be 1 mm.
For `O=S(=O)(Nc1cc(C(F)(F)F)cc(C(F)(F)F)c1)c1ccc(F)cc1`, the results for the MIC against Staphylococcus aureus [1] and with Enterococcus faecium were 15.6 µg/mL (≈ 40.3 µM) and 62.5 µg/mL (≈ 161 µM), respectively.
As for `O=S(=O)(Nc1c(Cl)cccc1Cl)c1cc(C(F)(F)F)cc(C(F)(F)F)c1`, the minimum inhibitory concentration (MIC) against Staphylococcus aureus [1] and against Enterococcus faecium was over 250 µg/mL each time.
`Cc1cc(C)cc(NS(=O)(=O)c2ccc(C(=O)O)cc2)c1`: the result in the assay on Staphylococcus aureus [2] was inactive.
On the same count and under the same terms, for `Cc1cccc(NS(=O)(=O)c2ccc(N)cc2)c1` the value was “inactive”.
`O=S(=O)(Nc1ccc(Cl)cc1)c1cc(C(F)(F)F)cc(C(F)(F)F)c1`: the figures for the minimal inhibitory concentration (MIC) against Staphylococcus aureus [1] and in the assay with Enterococcus faecium were 31.3 µg/mL (≈ 77.5 µM) and 62.5 µg/mL (≈ 155 µM), respectively.
In the case of `O=S(=O)(Nc1cc(F)ccc1F)c1cc(C(F)(F)F)cc(C(F)(F)F)c1`, the minimum inhibitory concentration (MIC) was 15.6 µg/mL (≈ 38.5 µM) against Staphylococcus aureus [1] and 62.5 µg/mL (≈ 154 µM) in the assay with Enterococcus faecium.
In the case of `O=S(=O)(Nc1cc(Cl)nc(Cl)c1)c1cc(Cl)cc(Cl)c1`, the MIC against Staphylococcus aureus [1] was 15.6 µg/mL (≈ 41.9 µM); against Enterococcus faecium it was 7.8 µg/mL (≈ 21 µM).
In the case of `O=[N+]([O-])c1ccc(NS(=O)(=O)c2cc(C(F)(F)F)cc(C(F)(F)F)c2)cc1`, the MIC against Staphylococcus aureus [1] and against Enterococcus faecium was 7.8 µg/mL (≈ 18.8 µM) each time.
Regarding `O=S(=O)(Nc1cc(Cl)nc(Cl)c1)c1cc(C(F)(F)F)cc(C(F)(F)F)c1`, the MIC is 15.6 µg/mL (≈ 35.5 µM) in the assay on Staphylococcus aureus [1] and 7.8 µg/mL (≈ 17.8 µM) against Enterococcus faecium.
As for `O=S(=O)(Nc1ccc(F)cc1F)c1cc(C(F)(F)F)cc(C(F)(F)F)c1`, the minimum inhibitory concentration (MIC) against Staphylococcus aureus [1] and against Enterococcus faecium was over 250 µg/mL throughout.
For the molecule `CN(c1cc(Cl)cc(Cl)c1)S(=O)(=O)c1cc(C(F)(F)F)cc(C(F)(F)F)c1`, the MIC against Staphylococcus aureus [1] and with Enterococcus faecium was over 250 µg/mL throughout.
`O=S(=O)(Nc1ccc(C(F)(F)F)cc1)c1cc(Cl)cc(Cl)c1`: the minimum inhibitory concentration (MIC) with Staphylococcus aureus [1] and in the assay on Enterococcus faecium was 31.3 µg/mL (≈ 84.6 µM) in each case.
Regarding `CS(=O)(=O)Nc1ccc(S(=O)(=O)Nc2ccccc2)cc1`, the result in the assay with Staphylococcus aureus [2] was inactive.
